ChEMBL document CHEMBL3259770, “Structure-activity relationship studies of the tricyclic indoline resistance-modifying agent” (J Med Chem, 2014)
≈ marks a conversion by molar mass, not a printed value.

Assays:
[1] = Cytotoxicity against human HeLa cells after 24 hrs by CellTiter-Glo assay; assay type: cell-based
Summary of the method: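 HeLa cells seeded at 20 000 cells/well in DMEM with 10% FCS and 1% penicillin/streptomycin, grown 16 h at 37 °C, 5% CO2. Medium renewed, then compound added in DMSO to final 0.5–32 μg/mL, triplicate series. After 24 h at 37 °C, plates equilibrated to room temperature and viability read by CellTiter-Glo luminescence.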

Staphylococcus aureus [2] = experiment: Antibacterial activity against methicillin-resistant Staphylococcus aureus ATCC BAA-44 after overnight incubation by broth microdilution assay in presence of 4 ug/ml amoxicillin and 2 ug/ml clavulanic acid; assay type: functional
Summary of the method: (§1)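 Resensitization screen: compound from a 5 mg/mL DMSO stock, 2-fold serially diluted in MHB from 32 μg/mL final. Antibiotic was held at its CLSI-susceptible level: amoxicillin/clavulanic acid 4/2 μg/mL, cefazolin 8 μg/mL, meropenem 4 μg/mL. Final MRSA inoculum OD600 0.001, overnight at 37 °C with shaking. MRC was the concentration giving no visible overnight growth.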

Staphylococcus aureus [3] = experiment: Antibacterial activity against methicillin-resistant Staphylococcus aureus ATCC BAA-44 after overnight incubation by broth microdilution assay in presence of 8 ug/ml cefazolin; assay type: functional; summary of the method: as §1
Staphylococcus aureus [4] = experiment: Antibacterial activity against methicillin-resistant Staphylococcus aureus ATCC 33592 after overnight incubation by broth microdilution assay in presence of 4 ug/ml meropenem; assay type: functional; summary of the method: as §1

| SMILES | GI50 at 24 h [1] [µg/mL] | MRC (Staphylococcus aureus [2]) [µg/mL] | MRC (Staphylococcus aureus [3]) [µg/mL] | MRC (Staphylococcus aureus [4]) [µg/mL] |
| --- | --- | --- | --- | --- |
| C=C1CCC[C@@H]2Nc3c(F)cc(Br)cc3[C@]12CCNS(=O)(=O)c1ccc(I)cc1 | 19.6 (≈ 33.1 µM) | 4 | 2 | 4 |
| C=C1CCC[C@@H]2Nc3c(F)cc(Br)cc3[C@]12CCNS(=O)(=O)c1ccc(C#N)cc1 | 17 (≈ 34.7 µM) | 8 | 4 | 4 |
| C=C1CCC[C@@H]2Nc3c(F)cc(Br)cc3[C@]12CCNS(=O)(=O)c1ccc(Cl)cc1 | 18.1 (≈ 36.2 µM) | 2 | 4 | 4 |
| C=C1CCC[C@@H]2Nc3c(F)cc(Br)cc3[C@]12CCNS(=O)(=O)c1ccc(C)cc1 | 22 (≈ 45.9 µM) | 4 | 4 | 4 |
| C=C1CCC[C@@H]2Nc3ccc(OC)cc3[C@]12CCNS(=O)(=O)c1ccc(Cl)cc1 | – | >32 | >32 | >32 |
| C=C1CCC[C@@H]2Nc3ccc(Br)cc3[C@]12CCNS(=O)(=O)c1ccc(F)cc1 | – | >32 | >32 | >32 |
| C=C1CCC[C@@H]2N(S(=O)(=O)c3ccc(Cl)cc3)c3ccc(Br)cc3[C@]12CCNS(=O)(=O)c1ccc(Cl)cc1 | – | >32 | >32 | >32 |
| C=C1CCC[C@@H]2Nc3ccc(Br)cc3[C@]12CCNC(=O)c1ccc(Cl)cc1 | – | >32 | >32 | >32 |
| C=C1CCC[C@@H]2Nc3ccc(Br)cc3[C@]12CCNS(=O)(=O)c1ccc(Cl)cc1 | 17.1 (≈ 35.5 µM) | 4 | 4 | 4 |
| C=C1CCC[C@@H]2Nc3ccc(Br)cc3[C@]12CCNS(=O)(=O)c1ccc(Br)cc1 | 40 (≈ 76 µM) | 4 | 4 | 8 |
| C=C1CCC[C@@H]2Nc3c(Cl)cc(Cl)cc3[C@]12CCNS(=O)(=O)c1ccc(Cl)cc1 | 13.6 (≈ 28.8 µM) | 4 | 4 | 4 |
| C=C1CCC[C@@H]2Nc3ccc(Br)cc3[C@]12CCN | – | 32 | 32 | 32 |
| C=C1CCC[C@@H]2Nc3ccc(Br)cc3[C@]12CCNS(=O)(=O)c1ccccc1 | – | 8 | 8 | 16 |
| C=C1CCC[C@@H]2Nc3c(Br)cccc3[C@]12CCNS(=O)(=O)c1ccc(Cl)cc1 | – | >32 | 32 | 8 |
| C=C1CCC[C@@H]2Nc3c(F)cc(Br)cc3[C@]12CCNS(=O)(=O)c1ccc(Cl)c(Cl)c1 | 31 (≈ 58 µM) | 4 | 4 | 4 |
| C=C1CCC[C@@H]2Nc3c(F)cc(Br)cc3[C@]12CCNS(=O)(=O)c1ccc(F)cc1 | 18.3 (≈ 37.9 µM) | 4 | 4 | 4 |
| C=C1CCC[C@@H]2Nc3ccc(F)cc3[C@]12CCNS(=O)(=O)c1ccc(Cl)cc1 | – | 16 | 16 | 16 |
| C=C1CCC[C@@H]2Nc3ccc(Br)cc3[C@]12CCN(C(=O)c1ccc(Cl)cc1)S(=O)(=O)c1ccc(Cl)cc1 | – | >32 | >32 | >32 |
| C=C1CCC[C@@H]2Nc3c(F)cc(Cl)cc3[C@]12CCNS(=O)(=O)c1ccc(Cl)cc1 | – | 16 | 16 | 32 |
| C=C1CCC[C@@H]2Nc3ccc(Br)cc3[C@]12CCN(S(=O)(=O)c1ccc(Cl)cc1)S(=O)(=O)c1ccc(Cl)cc1 | – | >32 | >32 | >32 |
| C=C1CCC[C@@H]2Nc3ccc(Br)cc3[C@]12CCNS(=O)(=O)c1ccc(C#N)cc1 | – | 16 | 8 | 16 |
| C=C1CCC[C@@H]2Nc3c(ccc4ccccc34)[C@]12CCNS(=O)(=O)c1ccc(Cl)cc1 | – | >32 | >32 | >32 |
